Results as given in publication PMC6525002 (Cancer Management and Research, 2019).
Values joined by “and” are separate entries in the source; they are usually repeats but may differ in a detail not shown here. Equal values may be shown once. “Also recorded” adds a separate entry of the source.

Assays:
EGFR = conditions: read-out: half maximal inhibitory concentration on EGFR; in vitro; cited from earlier work
EGFR phosphorylation = conditions: in vivo, preclinical; cited from earlier work
patients = experiment: Ongoing study exploring higher simotinib doses; format: in vivo, human; conditions: 800 mg, 3 patients
[1] = test system: patients with advanced NSCLC and EGFR gene mutations; experiment: Phase Ib safety and toxicity; format: in vivo, human
Method in brief: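 3+3 dose escalation (modified Fibonacci) of oral test compound, 100–650 mg flat doses twice daily for 28 days. Safety population was all patients dosed at least once. AEs were graded by NCI CTCAE v4.0. Haematology, liver and renal labs were taken predose on Days 1, 8, 15, 22 and 29, plus ECG, echocardiography and chest X-ray. MTD was defined by >1 DLT per dose level.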

[2] = test system: other investigated kinases; conditions: in vitro; cited from earlier work
[3] = test system: advanced NSCLC with EGFR gene mutations; experiment: Phase Ib clinical antitumor activity; format: in vivo, human
human A431 tumor cells = conditions: in vitro, cells with high expression of EGFR; cited from earlier work
[4] = 12 healthy volunteers, cited from earlier work

Substance: simotinib
- IC50 (EGFR): 19.9 nM
- antitumor activity in nude xenograft model (EGFR phosphorylation): inhibiting EGFR phosphorylation
- bradycardia (patients): 1 patient
- decreased blood pressure of <90/60 mmHg (patients): occurred in all patients
- dose reduction due to cardiovascular events (patients): 1 patient
- Aminotransferase elevation ([1]; 100 mg twice daily, N=2): 0 n (%)
- Bilirubin elevation ([1]; 100 mg twice daily, N=2): 0 n (%)
- Diarrhea ([1]; 100 mg twice daily, N=2): 0 n (%)
- Erythrocyte reduction ([1]; 100 mg twice daily, N=2): 0 n (%)
- Fatigue ([1]; 100 mg twice daily, N=2): 2 (100) n (%)
- Neutropenia ([1]; 100 mg twice daily, N=2): 0 n (%)
- Pruritus ([1]; 100 mg twice daily, N=2): 2 (100) n (%)
- Rash ([1]; 100 mg twice daily, N=2): 1 (50.0) n (%)
- Aminotransferase elevation ([1]; 200 mg twice daily, N=3): 0 n (%)
- Bilirubin elevation ([1]; 200 mg twice daily, N=3): 2 (66.7) n (%)
- Diarrhea ([1]; 200 mg twice daily, N=3): 3 (100) n (%)
- Erythrocyte reduction ([1]; 200 mg twice daily, N=3): 1 (33.3) n (%)
- Fatigue ([1]; 200 mg twice daily, N=3): 1 (33.3) n (%)
- Neutropenia ([1]; 200 mg twice daily, N=3): 3 (100) n (%)
- Pruritus ([1]; 200 mg twice daily, N=3): 2 (66.7) n (%)
- Rash ([1]; 200 mg twice daily, N=3): 2 (66.7) n (%)
- Aminotransferase elevation ([1]; 300 mg twice daily, N=3): 1 (33.3) n (%)
- Bilirubin elevation ([1]; 300 mg twice daily, N=3): 2 (66.7) n (%)
- Diarrhea ([1]; 300 mg twice daily, N=3): 3 (100) n (%)
- Erythrocyte reduction ([1]; 300 mg twice daily, N=3): 0 n (%)
- Fatigue ([1]; 300 mg twice daily, N=3): 2 (66.7) n (%)
- Neutropenia ([1]; 300 mg twice daily, N=3): 1 (33.3) n (%)
- Pruritus ([1]; 300 mg twice daily, N=3): 1 (33.3) n (%)
- Rash ([1]; 300 mg twice daily, N=3): 0 n (%)
- death during the treatment phase ([1]; 400 mg dose): 1 patient
- patients with at least 1 study drug-related AE ([1]; 400 mg dose group): 86.7%
- Aminotransferase elevation ([1]; 400 mg twice daily, N=15): 2 (13.3) n (%)
- Bilirubin elevation ([1]; 400 mg twice daily, N=15): 1 (6.7) n (%)
- Diarrhea ([1]; 400 mg twice daily, N=15): 7 (46.7) n (%)
- Erythrocyte reduction ([1]; 400 mg twice daily, N=15): 4 (26.7) n (%)
- Fatigue ([1]; 400 mg twice daily, N=15): 2 (13.3) n (%)
- Neutropenia ([1]; 400 mg twice daily, N=15): 3 (20.0) n (%)
- Pruritus ([1]; 400 mg twice daily, N=15): 4 (26.7) n (%)
- Rash ([1]; 400 mg twice daily, N=15): 2 (13.3) n (%)
- patients with at least 1 study drug-related AE ([1]; 500 mg dose group): 91.7%
- AEs of grade ≥3 ([1]; 500 mg group): 3 patients
- Aminotransferase elevation ([1]; 500 mg twice daily, N=12): 2 (16.7) n (%)
- Bilirubin elevation ([1]; 500 mg twice daily, N=12): 2 (16.7) n (%)
- Diarrhea ([1]; 500 mg twice daily, N=12): 7 (58.3) n (%)
- Erythrocyte reduction ([1]; 500 mg twice daily, N=12): 2 (16.7) n (%)
- Fatigue ([1]; 500 mg twice daily, N=12): 3 (25.0) n (%)
- Neutropenia ([1]; 500 mg twice daily, N=12): 2 (16.7) n (%)
- Pruritus ([1]; 500 mg twice daily, N=12): 1 (8.3) n (%)
- Rash ([1]; 500 mg twice daily, N=12): 9 (75.0) n (%)
- Aminotransferase elevation ([1]; 650 mg twice daily, N=6): 3 (50.0) n (%)
- Bilirubin elevation ([1]; 650 mg twice daily, N=6): 0 n (%)
- Diarrhea ([1]; 650 mg twice daily, N=6): 3 (50.0) n (%)
- Erythrocyte reduction ([1]; 650 mg twice daily, N=6): 2 (33.3) n (%)
- Fatigue ([1]; 650 mg twice daily, N=6): 0 n (%)
- Neutropenia ([1]; 650 mg twice daily, N=6): 2 (33.3) n (%)
- Pruritus ([1]; 650 mg twice daily, N=6): 0 n (%)
- Rash ([1]; 650 mg twice daily, N=6): 3 (50) n (%)
- patients with at least 1 study drug-related AE ([1]; 100, 200, 300, and 650 mg dose groups): all patients
- tolerability ([1]; 100 to 650 mg twice daily): well tolerated
- dose-limiting toxicity (DLT) ([1]; 100 to 650 mg twice daily, 28 days): no dose-limiting toxicities; also recorded: No DLT was observed
- Aminotransferase elevation ([1]; Total N=41): 8 (19.5) n (%)
- Bilirubin elevation ([1]; Total N=41): 7 (17.1) n (%)
- Diarrhea ([1]; Total N=41): 23 (56.1) n (%)
- Erythrocyte reduction ([1]; Total N=41): 9 (22.0) n (%)
- Fatigue ([1]; Total N=41): 10 (24.4) n (%)
- Neutropenia ([1]; Total N=41): 11 (26.8) n (%)
- Pruritus ([1]; Total N=41): 10 (24.4) n (%)
- Rash ([1]; Total N=41): 17 (41.5) n (%)
- AEs of grade ≥3, patients ([1]; all doses, 7 of 41 patients): 17.1%
- patients with at least one study drug-related AE ([1]; all doses, 38 of 41 patients): 92.7%
- patients with at least one AE ([1]; all doses, 39 of 41 patients): 95.1%
- anemia, frequency ([1]; all doses, 41 patients): 22.0%
- diarrhea, frequency ([1]; all doses, 41 patients): 56.1%
- fatigue, frequency ([1]; all doses, 41 patients): 24.4%
- increased level of aminotransferase, frequency ([1]; all doses, 41 patients): 19.5%
- increased level of bilirubin, frequency ([1]; all doses, 41 patients): 17.1%
- neutropenia, frequency ([1]; all doses, 41 patients): 26.8%
- pruritus, frequency ([1]; all doses, 41 patients): 24.4%
- rash, frequency ([1]; all doses, 41 patients): 41.5%
- maximum tolerated dose (MTD) ([1]; doses of up to 650 mg twice daily): not found; also recorded: not reached
- patients who discontinued the study ([1]; one patient, 500 mg): 2.4%
- activity on other investigated kinases [2]: no significant activity
- deaths during the whole study ([3]; 100 mg group): 2 deaths
- deaths during the whole study ([3]; 200 mg group): 3 deaths
- deaths during the whole study ([3]; 300 mg group): 1 deaths
- deaths during the whole study ([3]; 400 mg group): 1 deaths
- partial response in patients with brain metastases ([3]; 500 mg, 12 patients): 16.7% and 16%
- partial response in patients with brain metastases ([3]; 650 mg, 6 patients): 50%
- stable disease as best response ([3]; 41 patients, RECIST 1.1): 46.3%
- deaths during the whole study (treatment phase and follow-up period) ([3]; all doses): 7 deaths
- survival rate at 1-year ([3]; all doses): 88.2%
- median PFS ([3]; all doses, Kaplan–Meier, 95%CI 4.7, 12.1): 9.9 months
- median OS ([3]; all doses, Kaplan–Meier, 95%CI 12.3, 22.5): 14.6 months
- patients with brain metastases who achieved partial response on these metastases ([3]; of the 18 patients with brain metastases): 5 patients
- inhibition of growth of human A431 tumor cells (human A431 tumor cells): inhibits in a dose-dependent manner
- average clearance (CL) T1/2 ([4]; dose range 25–500 mg): 8 to 12 h
- tolerability ([4]; phase Ia): well tolerated
